Results as given in PubChem BioAssay.
The source made the active and inactive calls.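 How the source made its calls, unless noted: active means potentiation averaged over duplicate wells exceeding buffer-only control mean by more than 3 SD; inactive means the rest.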

System: not listed separately
Assay: thallium flux activation in parental CHO cells, counter-screen for KCNQ1 potentiator project (AID 493006;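 active means duplicate-averaged activation above buffer control mean plus 5 SD of those controls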;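 on activation: fluorescence ratio of max minus min over baseline after K+ and Tl+ depolarization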)
Settings: parental CHO-K1 cells, FluxOR thallium flux, at 10 µM; hits give high values
How it was run: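 Material: parental CHO-K1 cells, FluxOR dye-loaded; Also added: Potassium/thallium depolarization pulse; Schedule: overnight 37 °C plating, 90 min dye, 20 min dark compound; Signal: kinetic FluxOR fluorescence, 10 s baseline, 110 s after stimulus.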

SMILES | outcome | activation
CC1(C)N=C(N)NC(Nc2cccc(Br)c2)=N1 | inactive | 
Cc1ccc(-c2nc3ccccc3o2)cc1NC(=S)NC(=O)c1cc2ccccc2o1 | inactive | 
Cc1cc(=O)oc2cc(OCC3CC(c4ccccc4Cl)=NO3)ccc12 (stereo not drawn) |  | 156% (active)
CCc1ccccc1NC(=O)C1CCN(C(=O)N2CCOc3ccccc32)CC1 | inactive | 
C=CCn1c(O)c(N=NC(=S)Nc2ccc(OC)c(Cl)c2)c2ccccc21 |  | 191% (active)
O=S(=O)(Nc1ccccc1Cl)c1ccc(NS(=O)(=O)c2cccs2)cc1 | inactive | 
CCn1c(=S)[nH]c2sc3c(c2c1=O)CCCC3 |  | 338% (active)
O=C(NC(=S)N1CCc2ccccc21)c1ccccc1Br |  | 537% (active)
Cc1c(/C=N\NC(=O)c2ccc(F)cc2)cnn1C | inactive | 
O=C(O)CCSc1ncnc2sc(-c3ccccc3)cc12 |  | 180% (active)
CN(CCCNC(=O)CSc1cc(=O)n(C)c2ccc(Cl)cc12)Cc1ccccc1 | inactive | 
O=C(NC(=S)N1CCN(c2ccc(Cl)cc2[N+](=O)[O-])CC1)c1cccs1 |  | 188% (active)
C/C(=N\NC(=O)C(C)Sc1ccccc1)c1ccc([N+](=O)[O-])cc1 (stereo not drawn) | inactive | 
Cn1c(O)c(N=Nc2nc(-c3ccccc3)cs2)c2ccccc21 |  | 510% (active)
Cc1nn(CC(=O)NC(C)c2ccccc2)c(=O)c2ccccc12 (stereo not drawn) |  | 150% (active)
S=c1nc(-c2ccccc2)[nH]n1-c1ccccc1 |  | 504% (active)
COc1ccc(NC(=O)CCCSc2nc(-c3ccco3)cc(C(F)(F)F)n2)cc1OC | inactive | 
C/C(N)=C(/C#N)C(=O)COc1ncnc2ccc(Br)cc12 | inactive | 
O=C(Nc1ccc(Cl)cn1)c1cccc(S(=O)(=O)N2CCOCC2)c1 | inactive | 
CCCCCNC(=O)Cn1c(=O)c2c(ncn2CC(C)C)n(Cc2ccccc2)c1=O | inactive | 

SMILES | outcome | activation
Cc1ccccc1NS(=O)(=O)c1ccc2[nH]cc(C(=O)N(C)Cc3ccco3)c(=O)c2c1 | inactive | 
COc1ccc(C)cc1NC(=O)C1C2C=CC(C2)C1C(=O)O (stereo not drawn) | inactive | 
COc1ccc(C(=O)O/N=C(\N)c2ccccc2Cl)cc1OC | inactive | 
O=C(c1ccccc1NS(=O)(=O)c1ccc(Br)cc1)N1CCOCC1 |  | 306% (active)
CC/C(=N/NC(=O)c1ccc(Br)o1)c1ccc(Cl)cc1 | inactive | 
O=[N+]([O-])c1ccc(Nc2ccc(Cl)cc2)nc1 | inactive | 
COC(=O)c1c(NC(=S)Nc2ccccc2Cl)sc(C)c1C | inactive | 
CCN(CC)CC(O)Cn1c2ccccc2c2ccccc21 (stereo not drawn) | inactive | 
Cc1ccc(/C=C/C(=O)c2ccccc(=O)c2O)cc1C |  | 174% (active)
O=C(NC(=S)Nc1nc2ccc(F)cc2s1)c1ccco1 |  | 282% (active)
S=c1[nH]cnc2scc(-c3ccccc3)c12 |  | 192% (active)
CC(C)(C)NC(=O)C(=O)NNC(=O)c1cccc(Br)c1 |  | 242% (active)
CCOC(=O)C1(CCCc2ccccc2)CCN(Cc2cnc(C)s2)CC1 | inactive | 
COc1cccc(-c2cn(-c3cccc(C(F)(F)F)c3)c(=S)[nH]2)c1 | inactive | 
CN(C(=S)NC(=O)c1ccccc1)C1CCCCC1 |  | 228% (active)
COc1ccc(Cc2nnc(NC(=O)C3CC(=O)N(c4ccccc4)C3)s2)cc1OC (stereo not drawn) | inactive | 
Cc1ccccc1OCc1nnc(SCCN2CCCC2)n1-c1ccccc1 | inactive | 
CCOc1ccc(N2CC(C(=O)Nc3cc(Cl)ccc3-n3cncn3)CC2=O)cc1 (stereo not drawn) | inactive | 
COC(=O)c1ccc(NC(=S)NC(=O)c2c(Cl)cnn2C)cc1 |  | 142% (active)

Molecular target: Potassium voltage-gated channel subfamily KQT member 1 (Homo sapiens) (UniProt P51787)
Sequence (P51787 whole entry, looked up): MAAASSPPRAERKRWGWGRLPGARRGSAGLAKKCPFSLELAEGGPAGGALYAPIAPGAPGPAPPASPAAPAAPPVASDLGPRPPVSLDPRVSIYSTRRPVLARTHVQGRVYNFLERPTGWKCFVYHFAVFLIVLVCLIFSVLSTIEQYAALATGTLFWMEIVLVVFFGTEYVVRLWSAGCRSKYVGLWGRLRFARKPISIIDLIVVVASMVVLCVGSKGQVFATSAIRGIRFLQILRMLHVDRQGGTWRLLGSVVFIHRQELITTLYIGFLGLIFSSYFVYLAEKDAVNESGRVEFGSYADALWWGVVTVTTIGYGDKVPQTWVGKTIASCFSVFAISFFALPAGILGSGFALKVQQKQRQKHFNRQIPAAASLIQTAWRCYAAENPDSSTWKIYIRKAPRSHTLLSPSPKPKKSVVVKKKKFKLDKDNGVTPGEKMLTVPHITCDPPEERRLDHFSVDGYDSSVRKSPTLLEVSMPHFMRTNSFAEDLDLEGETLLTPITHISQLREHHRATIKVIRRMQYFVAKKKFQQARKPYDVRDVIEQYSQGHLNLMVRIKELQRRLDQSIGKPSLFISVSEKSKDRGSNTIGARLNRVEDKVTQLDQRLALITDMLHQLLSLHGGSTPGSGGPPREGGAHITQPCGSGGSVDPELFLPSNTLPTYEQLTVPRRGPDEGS
Assay: KCNQ1 potassium channel potentiators, confirmation, FluxOR thallium flux, CHO cells, duplicates (AID 493007);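 on outcome: cells depolarized by a potassium plus thallium sulfate stimulus after compound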
Settings: KCNQ1 cell line, FluxOR thallium flux fluorescence, at 10 µM; hits give high values, % of reference activator effect, buffer zero
How it was run: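 System: KCNQ1-expressing CHO cell line; technique: kinetic thallium influx fluorescence with FluxOR dye, 10 s baseline, 110 s post-stimulus; timing: dye 90 min then compound 20 min, both at room temperature; controls: buffer-only wells as 0% and R-L3 activator as 100%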

SMILES | outcome | potentiation
CC1(C)N=C(N)NC(Nc2cccc(Br)c2)=N1 | inactive | 
Cc1ccc(-c2nc3ccccc3o2)cc1NC(=S)NC(=O)c1cc2ccccc2o1 |  | 21.5% (active)
Cc1cc(=O)oc2cc(OCC3CC(c4ccccc4Cl)=NO3)ccc12 (stereo not drawn) |  | 30.5% (active)
CCc1ccccc1NC(=O)C1CCN(C(=O)N2CCOc3ccccc32)CC1 | inactive | 
C=CCn1c(O)c(N=NC(=S)Nc2ccc(OC)c(Cl)c2)c2ccccc21 |  | 57% (active)
O=S(=O)(Nc1ccccc1Cl)c1ccc(NS(=O)(=O)c2cccs2)cc1 |  | 26.5% (active)
CCn1c(=S)[nH]c2sc3c(c2c1=O)CCCC3 |  | 149% (active)
O=C(NC(=S)N1CCc2ccccc21)c1ccccc1Br |  | 208% (active)
Cc1c(/C=N\NC(=O)c2ccc(F)cc2)cnn1C | inactive | 
O=C(O)CCSc1ncnc2sc(-c3ccccc3)cc12 |  | 89.5% (active)
CN(CCCNC(=O)CSc1cc(=O)n(C)c2ccc(Cl)cc12)Cc1ccccc1 | inactive | 
O=C(NC(=S)N1CCN(c2ccc(Cl)cc2[N+](=O)[O-])CC1)c1cccs1 |  | 61% (active)
C/C(=N\NC(=O)C(C)Sc1ccccc1)c1ccc([N+](=O)[O-])cc1 (stereo not drawn) | inactive | 
Cn1c(O)c(N=Nc2nc(-c3ccccc3)cs2)c2ccccc21 |  | 385% (active)
Cc1nn(CC(=O)NC(C)c2ccccc2)c(=O)c2ccccc12 (stereo not drawn) |  | 85.5% (active)
S=c1nc(-c2ccccc2)[nH]n1-c1ccccc1 |  | 210% (active)
COc1ccc(NC(=O)CCCSc2nc(-c3ccco3)cc(C(F)(F)F)n2)cc1OC | inactive | 
C/C(N)=C(/C#N)C(=O)COc1ncnc2ccc(Br)cc12 | inactive | 
O=C(Nc1ccc(Cl)cn1)c1cccc(S(=O)(=O)N2CCOCC2)c1 | inactive | 
CCCCCNC(=O)Cn1c(=O)c2c(ncn2CC(C)C)n(Cc2ccccc2)c1=O | inactive | 

SMILES | outcome | potentiation
Cc1ccccc1NS(=O)(=O)c1ccc2[nH]cc(C(=O)N(C)Cc3ccco3)c(=O)c2c1 |  | 44% (active)
COc1ccc(C)cc1NC(=O)C1C2C=CC(C2)C1C(=O)O (stereo not drawn) | inactive | 
COc1ccc(C(=O)O/N=C(\N)c2ccccc2Cl)cc1OC | inactive | 
O=C(c1ccccc1NS(=O)(=O)c1ccc(Br)cc1)N1CCOCC1 |  | 112% (active)
CC/C(=N/NC(=O)c1ccc(Br)o1)c1ccc(Cl)cc1 | inactive | 
O=[N+]([O-])c1ccc(Nc2ccc(Cl)cc2)nc1 | inactive | 
COC(=O)c1c(NC(=S)Nc2ccccc2Cl)sc(C)c1C | inactive | 
CCN(CC)CC(O)Cn1c2ccccc2c2ccccc21 (stereo not drawn) | inactive | 
Cc1ccc(/C=C/C(=O)c2ccccc(=O)c2O)cc1C |  | 56.5% (active)
O=C(NC(=S)Nc1nc2ccc(F)cc2s1)c1ccco1 |  | 132% (active)
S=c1[nH]cnc2scc(-c3ccccc3)c12 |  | 52% (active)
CC(C)(C)NC(=O)C(=O)NNC(=O)c1cccc(Br)c1 |  | 34% (active)
CCOC(=O)C1(CCCc2ccccc2)CCN(Cc2cnc(C)s2)CC1 | inactive | 
COc1cccc(-c2cn(-c3cccc(C(F)(F)F)c3)c(=S)[nH]2)c1 | inactive | 
CN(C(=S)NC(=O)c1ccccc1)C1CCCCC1 |  | 29% (active)
COc1ccc(Cc2nnc(NC(=O)C3CC(=O)N(c4ccccc4)C3)s2)cc1OC (stereo not drawn) | inactive | 
Cc1ccccc1OCc1nnc(SCCN2CCCC2)n1-c1ccccc1 | inactive | 
CCOc1ccc(N2CC(C(=O)Nc3cc(Cl)ccc3-n3cncn3)CC2=O)cc1 (stereo not drawn) | inactive | 
COC(=O)c1ccc(NC(=S)NC(=O)c2c(Cl)cnn2C)cc1 |  | 26% (active)
